Four compounds from ChEMBL document CHEMBL1156568, “3-(1H-tetrazol-5-yl)-1,4,5,6-tetrahydro-cyclopentapyrazole (MK-0354): a partial agonist of the nicotinic acid receptor, G-protein coupled receptor 109a, with antilipolytic but no vasodilatory activity in mice” (J Med Chem, 2008) can be followed below.

Data set [1] is described as follows: Volume of distribution in C57BL/6 mouse at 5 mg/kg, iv and 10 mg/kg, po. The settings on record: in vivo. The data set is classed as ADME, organism-based. In outline:
(§1)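 Male C57BL/6 mice dosed IV at 5.0 mg/kg in PBS, or by oral gavage at 10 mg/kg in PBS. Clearance is blood clearance. Cmax and Tmax come from oral dosing. Half-life is terminal. Oral bioavailability is also reported.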

A short description of data set [2]: Half life in C57BL/6 mouse at 5 mg/kg, iv and 10 mg/kg, po. The settings on record: in vivo. In kind it is ADME, organism-based. In outline:
as §1

Data set [3] can be described thus: Cmax in C57BL/6 mouse at 5 mg/kg, iv and 10 mg/kg, po. In kind it is ADME, organism-based. The note with it: in vivo. In outline:
as §1

Data set [4] can be described thus: Tmax in C57BL/6 mouse at 5 mg/kg, iv and 10 mg/kg, po. The settings on record: in vivo. In kind it is ADME, organism-based. In outline:
as §1

Data set [5] can be described thus: Oral bioavailability in C57BL/6 mouse at 10 mg/kg, po. In kind it is ADME, organism-based. The settings on record: in vivo. In outline:
as §1

The species entered for data set [6] is Mus musculus. As to the kind of experiment: Vasodilation effect in C57BL/6 mouse assessed as increase in blood flow relative to baseline. The data set is classed as functional, organism-based. In outline:
(§2)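 Male C57BL/6 mice, 8-10 weeks, ~25 g, anesthetized with Nembutal ip (80 mg/kg). After 10 min, ear blood flow was recorded by laser Doppler imaging: 3 min baseline, then ip dosing (5 mL/kg) through a preinserted syringe, reading ~15 min. Vehicle was PBS, 40% HPBCD or 0.5% methylcellulose. Result expressed as % change in perfusion over baseline.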

A further data set has as its system Adipocyte. As to the kind of experiment: Inhibition isoproterenol-stimulated lipolysis in human adipocytes.
Data set [7] relates to Mus musculus. As to the kind of experiment: Reduction in plasma FFA level in ip dosed C57BL/6 mouse. The data set is classed as functional. The note with it: C57BL/6, Plasma. In outline: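 Male C57BL/6 mice, at least 8 weeks old, fasted 16 h, then dosed ip in saline. Plasma FFA was measured by an enzymatic NEFA assay, and compound levels in the same plasma by LC-MS/MS.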

Data set [8] has as its target Hydroxycarboxylic acid receptor 3 (Homo sapiens) (UniProt P49019). As to the kind of experiment: Agonist activity against GPR109b assessed as forskolin-induced cAMP accumulation relative to nicotinic acid. The data set is classed as functional. (In general: cAMP levels reflect the balance of adenylyl cyclase and phosphodiesterase activity.)
The species entered for data set [9] is Mus musculus. As to the kind of experiment: Inhibition of nicotinic acid-induced vasodilation response in C57BL/6 mouse assessed as blood flow. In kind it is functional, organism-based. In outline:
as §2

The species entered for data set [10] is Mus musculus. Briefly: Inhibition of PGD2-induced vasodilation response in C57BL/6 mouse assessed as blood flow. In kind it is functional, organism-based. In outline: as §2

Activity calls are given as the source filed them.

Hydroxycarboxylic acid receptor 3 (Homo sapiens), sequence (P49019 whole entry): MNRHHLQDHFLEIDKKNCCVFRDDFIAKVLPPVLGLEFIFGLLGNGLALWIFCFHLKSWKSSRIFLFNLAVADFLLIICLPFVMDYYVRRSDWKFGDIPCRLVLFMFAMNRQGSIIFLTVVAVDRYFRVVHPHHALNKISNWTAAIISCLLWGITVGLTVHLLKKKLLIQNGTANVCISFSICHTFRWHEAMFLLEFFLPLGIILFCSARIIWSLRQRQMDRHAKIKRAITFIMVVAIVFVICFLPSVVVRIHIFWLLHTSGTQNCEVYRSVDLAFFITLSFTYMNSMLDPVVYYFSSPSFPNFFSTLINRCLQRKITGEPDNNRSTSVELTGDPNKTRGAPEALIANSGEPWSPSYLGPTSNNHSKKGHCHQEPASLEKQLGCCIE

In general, half-life refers to the time needed for the level to fall by half in the phase considered. Read a high half-life as slow decline. By Cmax is commonly meant the peak of the concentration-time curve. One may read the Tmax as the time at which the peak concentration occurs. As a reminder, the bioavailability is the share of a dose that reaches the circulation, judged against a reference dose that is usually intravenous. High values mean good availability, low ones poor availability. `C1Cc2[nH]nc(-c3nnn[nH]3)c2C1`: the Vd in data set [1] was 13 L/kg. In data set [2], the half-life was 600 min. This compound also had a Cmax in [3] of 16 µM. Moreover, the Tmax in data set [4] is 4.98 min. Moreover, in [5], the bioavailability was found to be 93%.

With `O=C(O)c1n[nH]c2c1CCC2`, the Activity entry in the data set filed under Mus musculus [6] was “Dose-dependent effect”.

In general, IC50 refers to the midpoint of a concentration-inhibition curve. Lower therefore signals greater potency in that assay. For orientation: ED50 means the midpoint of the dose-response relation. In turn, `C1Cc2[nH]nc(-c3nn[nH]n3)c2C1` displayed an IC50 with Adipocyte of 3.1 µM. This compound yielded an ED50 in the data set on Mus musculus [7] of 3.1 mg/kg. In addition, the result (in [8]; in the data set listed under Mus musculus [10]) was inactive. The outcome in the data set filed under Mus musculus [9] was Active.

`O=C(O)c1cccnc1` [NIACIN] registered a 50% effective dose (ED50) with Mus musculus [7] of 9.7 mg/kg.
